# Screen size: about 2,500 compounds; about 1,200 (48%) were called active.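 The calls were made as follows: active = mean activation above the low control average plus 3 SD, as set in the primary screen (cut at about 12% in these data); inactive = the rest.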 The set was probably picked from earlier hits. This is one part of the list.
# Biological target: Troponin I, cardiac muscle (Homo sapiens) + Troponin T, cardiac muscle (Homo sapiens) + Troponin C, slow skeletal and cardiac muscles (Homo sapiens) (UniProt P19429+P45379+P63316)
# Test: calcium sensitizers of cardiac thin filaments – biochemical, IANBD-TnC fluorescence, triplicate, confirmation (AID 504383);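 also: 0% = DMSO at 0.472 mM calcium and 100% = DMSO at 2.9 mM calcium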
# Conditions: IANBD-labeled cardiac RTF, Ca2+ sensitivity fluorescence; at 7.2 µM; stronger effect = higher value; scaled from EC20 to saturating calcium; tested at EC20 calcium, 0.472 mM
# Summary of the method: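 material = labelled regulated thin filaments | probe or stimulus = Ca2+ 0.472 mM, EC20 level | dosing = single nominal compound dose of 7.2 µM | schedule = 15 min at 25 °C | signal = fluorescence intensity of labelled filaments | evaluation = fluorescence gain scaled between EC20 and EC100 calcium controls | benchmarks = low control EC20 calcium, high control EC100 calcium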
row,Compound,activation
1,Cc1cccc(C)c1-n1c(C)nn(-c2ncc(C(F)(F)F)cc2Cl)c1=O,2.27% (inactive)
2,CCN(CC)c1ccc(/C=C(\C#N)C(=O)c2ccc(Br)cc2)cc1,3.52% (inactive)
3,O=C(NCc1ccco1)C1CCC(N2C(=O)C3C4CCC(C4)C3C2=O)CC1 (configuration not stated),6.57% (inactive)
4,CCCCCCc1cc2cc(-c3nnc(-c4ccccc4O)o3)c(=O)oc2cc1O,14.4% (active)
5,CCOC(=O)c1ccc(N=c2sc(C(=O)OC)cc(=O)n2CCCN2CCOCC2)cc1,4.75% (inactive)
6,CCOC(=O)c1ccc(N2C(=O)C3C(C2=O)C(C(=O)c2ccc(Cl)cc2)N2CCCC32)cc1 (configuration not stated),12.8% (active)
7,Cn1cccc1Cc1nnc(SCC(=O)Nc2ccc(F)cc2F)n1-c1ccc(F)cc1,7.53% (inactive)
8,COC(=O)c1ccccc1-c1c2ccc(=N)cc-2oc2cc(N)ccc12,9.11% (inactive)
9,Cc1ccc(CNC(=O)c2cc(-c3ccccc3)nn2Cc2cc(C)no2)cc1,8.67% (inactive)
10,O=C(c1ccc(F)cc1)N1CCN=C1c1ccccc1,9.85% (inactive)
11,Cc1ccc(NC2OC(C(O)CO)C(O)C2O)cc1[N+](=O)[O-] (configuration not stated),8.56% (inactive)
12,COCCNC(=O)C(c1ccc(C)o1)N(Cc1ccc(F)cc1)C(=O)Cn1nnc2ccccc21 (configuration not stated),4.47% (inactive)
13,O=C(NC1CCCCC1)c1ccccc1NC(=S)NC(=O)C1CCC1,24.5% (active)
14,CCSC1=NSC2=NC(=O)/C(=C\c3coc4ccccc4c3=O)C(=N)N12,74.7% (active)
15,O=C(O)c1ccc(-n2c(/C=C/c3cccc([N+](=O)[O-])c3)nc3ccccc3c2=O)cc1,15.1% (active)
16,COc1ccc(OC)c(NC(=S)Nc2ccccc2)c1,5.57% (inactive)
17,C=C1CCN(C(CC(C)C)C(=O)OC)S(=O)(=O)c2ccccc21 (configuration not stated),4.69% (inactive)
18,COC(=O)c1ccc(NC(=O)c2snnc2-c2ccccc2)cc1,11.7% (active)
19,Cn1nnnc1SCCOc1ccc(C#N)cc1,-1.4% (inactive)

row,Compound,activation
1,CCOc1ccccc1C=NNC(=O)CCCCC(=O)NN=Cc1ccccc1OCC,6.22% (inactive)
2,Cc1ccc(S(=O)(=O)Nc2nc3ccccc3nc2NCc2ccco2)cc1,23.7% (active)
3,O=C(Nc1ccccc1F)C(=Cc1sc(N2CCOCC2)nc1-c1ccccc1)C(=O)Nc1ccccc1F,-0.07% (inactive)
4,CCN(CC)c1ccc(/C=N/OCC(=O)Nc2cccc(C)c2)cc1,19.6% (active)
5,CCc1nc(Nc2ccc(O)cc2)c2oc3ccccc3c2n1,56.6% (active)
6,COC(=O)CCc1c(C)c(C(=O)c2cc(F)c(F)c(F)c2F)c2ccccn12,-2.54% (inactive)
7,COc1ccccc1NS(=O)(=O)c1ccccc1C#N,3.34% (inactive)
8,CCCCN1C(=O)/C(=C/C=C2\Oc3ccccc3N2CC)SC1=S,53.5% (active)
9,CCOC(=O)c1cc2n(c1N)-c1ccccc1C2=O,71.8% (active)
10,CCOC(=O)c1cnc2ccccc2c1Nc1ccc(C(=O)O)cc1,161% (active)
11,Cc1ccc(C)c(NC(=O)COC(=O)Cc2ccsc2)c1,12.3% (active)
12,Oc1c(N=NC(=S)Nc2ccccc2F)c2ccccc2n1Cc1ccc(F)cc1,3.17% (inactive)
13,COc1ccc(CNC(=O)c2sc(=S)n(-c3ccccc3)c2N)cc1,64.8% (active)
14,O=C(/C=C/c1ccccc1)N/C(=C/c1ccccc1)C(=O)NCCCO,9.8% (inactive)
15,O=C(O)[C@@H]1[C@H]2C[C@H]3c4[nH]c5ccccc5c4CCN3C[C@@H]2CC[C@@H]1O,1.98% (inactive)
16,COc1ccc(-n2c(C)cc(/C=C3\SC(=S)NC3=O)c2C)cc1,8.15% (inactive)
17,O=C(NC(NC(=S)Nc1ccccc1C(=O)O)C(Cl)(Cl)Cl)c1ccco1 (configuration not stated),5.56% (inactive)
18,CCOC(=O)c1cc2c(s1)-c1ccccc1CC2,0.58% (inactive)
19,Cc1ccnc2nc(C(=O)OCC(=O)NCCc3ccccc3)nn12,28.6% (active)

row,Compound,activation
1,COC(=O)Cn1cc(/C=C/c2cc[n+](C)cc2)c2ccccc21,16.8% (active)
2,N#CCC(=O)N/N=C/c1ccc(N2N=C(c3ccccc3)CC2c2ccccc2)cc1 (configuration not stated),8.4% (inactive)
3,COc1ccc(N2C(=O)[C@@H]3[C@H](C2=O)[C@H]2c4ccccc4C=CN2[C@@H]3C(=O)Nc2ccccc2)cc1,55.7% (active)
4,Cc1cc(/C=C2/NC(=O)N(Cc3ccccc3F)C2=O)c(C)n1C,25.1% (active)
5,COC(=O)c1cc2c(cc1NC(=O)CSCCc1ccccn1)OCO2,7.4% (inactive)
6,Cc1cccc(Nc2c([N+](=O)[O-])c(=O)oc3ccccc23)c1,23.2% (active)
7,O=[N+]([O-])c1ccc(N(c2ccccc2)c2ccccc2)cc1,14.5% (active)
8,C=CCOc1ccc(CNc2ccc3[nH]c(=O)[nH]c3c2)cc1OCC,25% (active)
9,NC(=O)c1c(NC(=O)C2COc3ccccc3O2)sc2c1CCN(Cc1ccccc1)C2 (configuration not stated),5.35% (inactive)
10,CCCCNC(=O)Nc1nnc(-c2ccccc2)o1,10.1% (inactive)
11,CN(C)C(CNC(=O)c1cccc(S(=O)(=O)N(C)C)c1)c1ccccc1 (configuration not stated),14.9% (active)
12,COC1C/C(=N\O)C2OC(c3ccccc3)OCC2O1 (configuration not stated),6.29% (inactive)
13,Cc1c(O)c2c3c(cccc3c1O)C(=O)N(c1ccccc1)C2=O,67.4% (active)
14,CN(C)c1ccc(/C=C2\SC(N3CCCCC3)=NC2=O)cc1,1160% (active)
15,COc1ccc(/C=C/C=C2\N=C(SC)SC2=O)cc1,6.95% (inactive)
16,N#Cc1cccc(NC(=O)CSc2ccc3c4c(cccc24)C(=O)c2ccccc2-3)c1,15.7% (active)
17,COc1cc(SC)ccc1C(=O)Nc1nc2ccccc2[nH]1,9.59% (inactive)
18,Cn1cc(C2=C(c3ccc(Cl)cc3Cl)C(=O)NC2=O)c2ccccc21,32.9% (active)
19,CCN(CC)c1ccc(/C=C2\C(=N)N3N=C(CC(=O)N4CCOCC4)SC3=NC2=O)cc1,16.5% (active)

# Source: PubChem BioAssay AID504383 (The Scripps Research Institute Molecular Screening Center, 2011)
